The results in this text go back to ChEMBL document CHEMBL1811920, “Chemical constituents of a marine fungus, Arthrinium sacchari” (J Nat Prod, 2011).

Assay [1] relates to HUVEC. Put plainly: Antiangiogenesis activity in HUVEC assessed as inhibition of VEGF-induced cell proliferation after 72 hrs by MTT assay. The class given is functional, cell-based. As to conditions: Homo sapiens. Put shortly: (§1)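 Cells were purchased primary endothelial cells, maintained at 37 C in 5% CO2: HUVECs in EGM-2 Bulletkit medium and HUAECs in EGM-2MV Bulletkit medium. For the assay, 3 103 cells/well were seeded in culture medium for 3 h, then switched to 1% FBS EBM-2 for 21 h. VEGF (1 nM) and compounds were added for 72 h. Proliferation was read with WST-8 at 450 nm. Ki8751, a VEGFR2 kinase inhibitor, was the positive control.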
(In general: Tetrazolium assays rely on reduction of a dye to a coloured formazan, in cell work by metabolically active cells.)

Assay [2] in a line: Antiangiogenesis activity in HUAEC assessed as inhibition of VEGF-induced cell proliferation after 72 hrs by MTT assay. In kind it is functional. As to conditions: Homo sapiens. Put shortly:
as §1

One may read the IC50 as the midpoint of a concentration-inhibition curve. Regarding `C=C[C@@]1(C)C=C2C(=O)C(O)=C3[C@](C)(C(=O)O)CC[C@@H]4C[C@]34[C@]2(O)C(=O)C1` [MYROCIN A], the IC50 amounted to 11 µM in assay [1] and 9.2 µM in assay [2].
In the same order, the values of `C=C[C@]1(C)C=C2C(=O)C(O)=C3[C@@](C)(CO)CC[C@@H](O)[C@]3(C)[C@@]2(O)CC1` [LIBERTELLENONE C] are 29.7 µM and 68.7 µM.
In the same order, the values of `C=C[C@]1(C)C=C2C(=O)C3=C4[C@@](C)(CC[C@@H](O)[C@]4(C)[C@@]2(O)CC1)[C@@H](O)O3` [LIBERTELLENONE E] are 236 µM and 238 µM.
With `C[C@H]1C/C=C/[C@H]2[C@@H]3O[C@]3(C)[C@@H](C)[C@H]3[C@H](Cc4ccccc4)NC(=O)[C@]32OC(=O)O/C=C/[C@@](C)(O)C1=O` [CYTOCHALASIN E], the IC50 came to 0.0114 µM in assay [1] and 0.011 µM in assay [2].
In the same order, the values of `Cc1c(O)cc(O)c2c(=O)oc(CO)c(C)c12` [DECARBOXYHYDROXYCITRINONE] are 7.6 µM and 17.4 µM.
In the same order, the values of `C=C[C@]1(C)C=C2[C@@H](O)[C@@H]3OC(=O)[C@@]4(C)CC[C@H]5C[C@]5([C@@H]34)[C@@]2(O)C(=O)C1` [MYROCIN D] are 70.8 µM and 277 µM.
In the same order, the values of `C=C[C@]1(C)C=C2C(=O)C3=C4[C@@](C)(CC[C@@H](O)[C@]4(C)[C@@]2(O)CC1)CO3` [LIBERTELLENONE F] are 64.1 µM and 97.8 µM.
